# Compound activity as filed in PubChem.
# An excerpt weighted towards active compounds, which were near 1.9% of everything screened.
# ASAP1 inh: inhibitors of human ASAP1 ArfGAP activity, primary screen, biochemical, fluorescence polarization; AID 624377, 2012; 360,000 compounds, 0.19% hits; Arf-GAP with SH3 domain, ANK repeat and PH domain-containing protein 1 (Homo sapiens), …; ASAP1-stimulated ARF1 GTP hydrolysis, GDP FP detection; inhibition, % at 16.5 µM; in the data active means inhibition above about 25%;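 further: 0% = vehicle with enzyme and substrate and 100% = no enzyme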
# Target sequence (Q9ULH1 325-724 limits assumed): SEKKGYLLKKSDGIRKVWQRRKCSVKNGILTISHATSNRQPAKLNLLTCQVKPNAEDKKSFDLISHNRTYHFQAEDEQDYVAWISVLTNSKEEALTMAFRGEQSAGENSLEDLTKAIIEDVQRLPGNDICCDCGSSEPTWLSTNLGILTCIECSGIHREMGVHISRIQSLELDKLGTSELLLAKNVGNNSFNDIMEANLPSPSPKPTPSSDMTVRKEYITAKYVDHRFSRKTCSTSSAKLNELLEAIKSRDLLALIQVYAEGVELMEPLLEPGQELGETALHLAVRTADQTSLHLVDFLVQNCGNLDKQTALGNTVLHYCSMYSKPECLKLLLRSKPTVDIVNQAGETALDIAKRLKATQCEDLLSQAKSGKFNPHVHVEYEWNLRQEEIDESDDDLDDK
# Rtt109 HAT inh: inhibitors of C. albicans Rtt109/Vps75 HAT, primary screen, biochemical, ThioGlo CoA-SH fluorescence, plate reader; inhibition, % at 34.9 µM; Histone acetyltransferase RTT109 (Candida albicans (strain SC5314 / ATCC MYA-2876)), …; 330,000 compounds, 0.16% hits; purified Rtt109/Vps75, 4 h;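 active means inhibition of at least 50% in every replicate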
# Efflux pump mplx: inhibitors of Candida efflux pumps in yeast, primary screen, S. cerevisiae, Nile Red, multiplex. S. cerevisiae Candida pump triplex. inhibition, % at 10 µM. 330,000 compounds, 0.44% hits;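 active means plate passing quality check with inhibition over a set limit, or well fluorescence over plate mean plus 4 SD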;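 further: Nile Red retained in pooled yeast measured as flow cytometry median fluorescence; 0% = buffer negative control and 100% = Enniatin B positive control; higher means more Nile Red kept so more efflux inhibition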
# ARFGAP1 inh: inhibitors of rat ARFGAP1 GAP activity, primary screen, biochemical, fluorescence polarization, GDP tracer; ADP-ribosylation factor GTPase-activating protein 1 (Rattus norvegicus), Q62848; 360,000 compounds, 0.26% hits; Arfgap1-stimulated ARF1 GTP hydrolysis, GDP FP detection; inhibition, % at 16.5 µM;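 active means inhibition above a per-plate limit, mean inhibition of low control wells plus 3 SD, cut at about 25% in these data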;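 further: 0% = DMSO wells with enzyme and 100% = wells lacking Arfgap1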
#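 system = rat Arfgap1 catalytic domain, aa 1-136 | technique = FP, GDP Alexa 633 tracer displaced from anti-GDP antibody, 620/688 nm | compound = one concentration, 16.5 µM, DMSO 1.26% | medium = HEPES-based buffer, pH 7.5 | timing = compound-enzyme preincubation 20 min, reaction 120 min, detection 60 min, 25 °C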
# FGF22 binding: binders of human FGF22 protein, primary screen, FGF22 synaptogenesis inhibitor project, biophysical, thermal shift, single point | recombinant FGF22 thermal shift, SYPRO orange fluorescence; percent of sucrose octasulfate shift, DMSO zero | AID 651658, 2012 | activity (Tm shift, normalised), % at 9.99 µM | 340,000 compounds, 1.5% hits | Fibroblast growth factor 22 (Homo sapiens), Q9HCT0;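 active means mean Tm shift, scaled 0 neutral to 100 positive control, at about 1.3% or above, every replicate too, limit read from the data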
# Active calls of the source: *; nt = not tested or not shown.
SMILES,ASAP1 inh,Rtt109 HAT inh,Efflux pump mplx,ARFGAP1 inh,FGF22 binding
CCN(c1ccccc1)S(=O)(=O)c1ccc(OC)c(NC(=O)c2ccco2)c1,-10,nt,nt,-2,43*
CCNS(=O)(=O)c1c(C)cc(C)c(N(C)S(=O)(=O)c2ccccc2)c1C,4,8,0,4,43*
Cc1cccc(NC(=O)c2ncn3c2C(=O)N(C)CC3)c1,-3,nt,nt,3,43*
c1ccc(-c2csc3ncnc(N4CCN(Cc5ccc6c(c5)OCO6)CC4)c23)cc1,3,-2,1,1,0
CCCCn1c(N)c(N(CC)C(=O)c2cc(S(=O)(=O)N3CCN(CC)CC3)ccc2Cl)c(=O)[nH]c1=O,-1,-3,0,-8,0
COc1ccc(CC(=O)NNC(=O)CCc2ccccc2)cc1OC,4,0,0,1,43*
CCC(CO)NCC#Cc1ccccc1 (configuration not stated),-6,-7,0,3,44*
Oc1ccccc1C=NNc1nc2ccccc2s1,-2,-5,nt,16,1
CCOC(=O)Cc1cnc(NC(=O)CSc2nc(C)cc(C)n2)s1,7,3,0,4,44*
O=S1(=O)N=C(N/N=C/c2ccc(Br)o2)c2ccccc21,14,-7,0,6,43*
CC1Cc2ccccc2N1C(=O)c1ccc(N2CCCC2)c([N+](=O)[O-])c1 (configuration not stated),-2,57*,0,-3,0
O=C(O)[C@H](Cc1ccccc1)N1C(=O)c2c(Cl)c(Cl)c(Cl)c(Cl)c2C1=O,-5,11,0,-15,5.8*
Cc1nn(-c2ccc(N3CCCCC3)nn2)c(C)c1CCC(=O)Nc1ccccc1F,11,-4,0,11,0
COc1ccccc1N1CCN(CCCNC(=O)Cn2ncc3c([nH]c4ccccc43)c2=O)CC1,6,-5,0,1,0
C[C@H](NC(=O)C[C@@H]1CC[C@@H](NS(=O)(=O)c2cccc(F)c2)[C@@H](CO)O1)c1ccccc1,nt,nt,nt,nt,0
O=C(c1n[nH]c(=O)c2ccccc12)N1CCN(c2ccccc2Cl)CC1,-14,6,0,-10,nt
O=C(/C=C/c1ccccc1)Oc1ccccc1C(=S)N1CCOCC1,2,0,0,0,43*
O=C(O)c1ccccc1CSc1nc2ccccc2n1Cc1ccccc1C(=O)O,1,0,0,2,44*
COc1ccc(CNC(=O)CSc2nc(C)cs2)cc1,2,5,0,2,43*
Cc1ccc(CNC(=O)C2CSC3(C)CCC(=O)N23)cc1 (configuration not stated),8,6,0,-5,43*
CO[C@@H]1CN(C)C(=O)c2cc(NC(=O)C3CC3)ccc2OC[C@@H](C)N(Cc2ccccc2)C[C@H]1C,nt,nt,nt,nt,0
CC1=C(C(=O)Nc2cccc([N+](=O)[O-])c2)C2(CCC(C)CC2)OC1=O (configuration not stated),8,nt,0,-3,44*
O=C(C1CCCC1)N1C[C@@H]2[C@H](c3ccccc31)[C@@H](CO)N2C(=O)c1ccccc1F,nt,nt,nt,nt,0
Cc1cccc(N2CCN(Cc3nc(-c4cccc(Cl)c4)oc3C)CC2)n1,4,19,0,-8,0
CCC(=O)c1ccc(OCc2ccc(C(=O)OC)cc2)cc1,11,2,0,-2,44*
CSc1ccc(CNc2nnnn2C)cc1,-1,-1,0,8,43*
